ChEMBL document CHEMBL4196149, “Antiproliferative Alkaloids from Alangium longiflorum, an Endangered Tropical Plant Species” (J Nat Prod, 2018)
Calls of active or inactive are those of the source. The calls are words filed in the database; no cut-off is given here.

Columns and labels:
MDA-MB-231 [1] = assay: Antiproliferative activity against human MDA-MB-231 cells at 40 uM after 72 hrs by SRB assay; assay type: functional, cell-based
Homo sapiens [2] = organism: Homo sapiens; assay: Antiproliferative activity against human KBVIN cells at 40 uM after 72 hrs by SRB assay; assay type: functional, cell-based
MCF7 [3] = assay: Antiproliferative activity against human MCF7 cells at 40 uM after 72 hrs by SRB assay; assay type: functional, cell-based
KB [4] = assay: Antiproliferative activity against human KB cells at 40 uM after 72 hrs by SRB assay; assay type: functional, cell-based
A549 [5] = assay: Antiproliferative activity against human A549 cells at 40 uM after 72 hrs by SRB assay; assay type: functional, cell-based
MCF7 [6] = assay: Antiproliferative activity against human MCF7 cells after 48 hrs by SRB assay; assay type: functional, cell-based; conditions: MCF7, 48 h
MCF7 [7] = assay: Antiproliferative activity against human MCF7 cells after 24 hrs by SRB assay; assay type: functional, cell-based; conditions: MCF7, 24 h
[8] = Antiproliferative activity against human KBVIN cells after 24 hrs by SRB assay; assay type: functional, cell-based
Outline: (§1)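 SRB assay. Cell suspensions were seeded at 4000–12 000 cells/well in RPMI-1640 with 2 mM L-glutamine, 25 mM HEPES, 10% FBS, streptomycin and penicillin. Cells were exposed to compounds for 72 h. For the time course, cells were plated 24 h before treatment and then exposed for 24, 48 or 72 h. Cells were fixed in 10% TCA and stained with 0.04% SRB. Bound dye was dissolved in 10 mM Tris and read at 515 nm.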

MDA-MB-231 [9] = assay: Cell cycle arrest in human MDA-MB-231 cells assessed as accumulation at sub-G1 phase at 10 times IC50 after 48 hrs by propidium iodide staining based flow cytometry; assay type: functional
Outline: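 DMSO served as vehicle control and combretastatin A-4 at 0.1 μM as the G2/M-arrest control. Harvested cells were fixed and stained with propidium iodide plus RNase. DNA content was analysed by flow cytometry, and sub-G1 cells were counted. Each experiment was done at least twice.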

[10] = Antiproliferative activity against human KBVIN cells after 48 hrs by SRB assay; assay type: functional, cell-based; outline: as §1
[11] = Antiproliferative activity against human KBVIN cells after 72 hrs by SRB assay; assay type: functional, cell-based; outline: as §1
MDA-MB-231 [12] = assay: Antiproliferative activity against human MDA-MB-231 cells after 48 hrs by SRB assay; assay type: functional, cell-based; conditions: MDA-MB-231, 48 h
CNS carcinoma cell = assay: Antiproliferative activity against human CNS cancer cells at 10 to 100 nM after 48 hrs by SRB assay; assay type: functional, cell-based
A549 [13] = assay: Antiproliferative activity against human A549 cells after 24 hrs by SRB assay; assay type: functional, cell-based; conditions: A549, 24 h
Outline: (§2)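 Time-course: cells seeded at 4000–12 000 per well 24 h before compound exposure for 24, 48 or 72 h, as named in the line. Cells then fixed in 10% trichloroacetic acid, stained with 0.04% SRB, and dye solubilized in 10 mM Tris base read at 515 nm. […] Medium RPMI-1640 with 10% FBS.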

KB [14] = assay: Antiproliferative activity against human KB cells after 24 hrs by SRB assay; assay type: functional, cell-based
Ovarian carcinoma cell = assay: Antiproliferative activity against human ovarian cancer cells at 10 to 100 nM after 48 hrs by SRB assay; assay type: functional, cell-based
KB [15] = assay: Antiproliferative activity against human KB cells after 72 hrs by SRB assay; assay type: functional, cell-based
Leukemia cell = assay: Antiproliferative activity against human leukemia cells at 10 to 100 nM after 48 hrs by SRB assay; assay type: functional, cell-based
Homo sapiens [16] = organism: Homo sapiens; assay: Antiproliferative activity against human renal cancer cells at 10 to 100 nM after 48 hrs by SRB assay; assay type: functional, cell-based
Homo sapiens [17] = organism: Homo sapiens; assay: Antiproliferative activity against human […] cells at 10 to 100 nM after 48 hrs by SRB assay; assay type: functional, cell-based
KB [18] = assay: Antiproliferative activity against human KB cells after 48 hrs by SRB assay; assay type: functional, cell-based
MDA-MB-231 [19] = assay: Antiproliferative activity against human MDA-MB-231 cells after 72 hrs by SRB assay; assay type: functional, cell-based; conditions: MDA-MB-231, 72 h
Melanoma cell = assay: Antiproliferative activity against human melanoma cells at 10 to 100 nM after 48 hrs by SRB assay; assay type: functional, cell-based
Homo sapiens [20] = organism: Homo sapiens; assay: Antiproliferative activity against human non-small cell lung cancer cells at 10 to 100 nM after 48 hrs by SRB assay; assay type: functional
NCI/ADR-RES = assay: Antiproliferative activity against human NCI-ADR-RES cells after 48 hrs by SRB assay
A549 [21] = assay: Antiproliferative activity against human A549 cells after 48 hrs by SRB assay; assay type: functional, cell-based; conditions: A549, 48 h; outline: as §2
MCF7 [22] = assay: Antiproliferative activity against human MCF7 cells after 72 hrs by SRB assay; assay type: functional, cell-based; conditions: MCF7, 72 h
MDA-MB-231 [23] = assay: Antiproliferative activity against human MDA-MB-231 cells after 24 hrs by SRB assay; assay type: functional, cell-based; conditions: MDA-MB-231, 24 h
A549 [24] = assay: Antiproliferative activity against human A549 cells after 72 hrs by SRB assay; assay type: functional, cell-based; conditions: A549, 72 h; outline: as §2
Breast carcinoma cell = assay: Antiproliferative activity against human breast cancer cells at 10 to 100 nM after 48 hrs by SRB assay; assay type: functional, cell-based
Prostatic carcinoma cell = assay: Antiproliferative activity against human prostate cancer cells at 10 to 100 nM after 48 hrs by SRB assay; assay type: functional

| Compound | Activity (MDA-MB-231 [1]) | Activity (Homo sapiens [2]) | Activity (MCF7 [3]) | Activity (KB [4]) | Activity (A549 [5]) | IC50 (MCF7 [6]) [µM] | IC50 (MCF7 [7]) [µM] | IC50 [8] [µM] | IC50 [10] [µM] | IC50 [11] [µM] | IC50 (MDA-MB-231 [12]) [µM] | IC50 (A549 [13]) [µM] | IC50 (KB [14]) [µM] | IC50 (KB [15]) [µM] | IC50 (KB [18]) [µM] | IC50 (MDA-MB-231 [19]) [µM] | IC50 (A549 [21]) [µM] | IC50 (MCF7 [22]) [µM] | IC50 (MDA-MB-231 [23]) [µM] | IC50 (A549 [24]) [µM] | also measured |
| --- | --- | --- | --- | --- | --- | --- | --- | --- | --- | --- | --- | --- | --- | --- | --- | --- | --- | --- | --- | --- | --- |
| C=C[C@H]1[C@H](O[C@@H]2O[C@H](CO)[C@@H](O)[C@H](O)[C@H]2OC(=O)/C=C/c2cc(OC)c(O)c(OC)c2)OC=C2C(=O)N3CCc4cc(O)c(O)cc4[C@H]3C[C@H]21 | inactive | inactive | inactive | inactive | inactive | – | – | – | – | – | – | – | – | – | – | – | – | – | – | – | – |
| CC[C@H]1CN2CCc3c(cc(OC)c(OC)c3O)[C@@H]2C[C@@H]1C[C@H]1NCCc2c1[nH]c1ccc(O)cc21 | – | – | – | – | – | 0.16 | 0.12 | 8.9 | 11.1 | > 10 | 0.08 | 0.21 | 0.09 | 0.21 | 0.15 | 0.08 | 0.23 | 0.21 | 0.06 | 0.28 | Activity (MDA-MB-231 [9]): Active; Activity (CNS carcinoma cell): Active; Activity (Ovarian carcinoma cell): Active; Activity (Leukemia cell): Active; Activity (Homo sapiens [16]): Active; Activity (Homo sapiens [17]): Active; Activity (Melanoma cell): Active; Activity (Homo sapiens [20]): Active; Activity (NCI/ADR-RES): Active; Activity (Breast carcinoma cell): Active; Activity (Prostatic carcinoma cell): Active |
| C=C[C@H]1[C@H](O[C@@H]2O[C@H](CO)[C@@H](O)[C@H](O)[C@H]2OC(=O)/C=C/c2cc(OC)c(O)c(OC)c2)OC=C2C(=O)N3CCc4cc(O)c(OC)cc4[C@H]3C[C@H]21 | inactive | inactive | inactive | inactive | inactive | – | – | – | – | – | – | – | – | – | – | – | – | – | – | – | – |
| CC(=O)O[C@H]1C(=O)[C@@]2(C)[C@H]([C@H](OC(=O)c3ccccc3)[C@]3(O)C[C@H](OC(=O)[C@H](O)[C@@H](NC(=O)c4ccccc4)c4ccccc4)C(C)=C1C3(C)C)[C@]1(OC(C)=O)CO[C@@H]1C[C@@H]2O [PACLITAXEL] | – | – | – | – | – | – | – | > 3 | 2.88 | 2.38 | – | – | – | – | – | – | – | – | – | – | – |
| CC[C@H]1CN2CCc3cc(O)c(OC)cc3[C@@H]2C[C@@H]1C[C@H]1NCCc2c1[nH]c1ccc(O)cc21 | – | – | – | – | – | 0.27 | 0.25 | > 10 | > 10 | > 10 | 0.23 | 0.36 | 0.29 | 0.62 | 0.47 | 0.22 | 0.3 | 0.38 | 0.19 | 0.62 | – |
| COc1cccc2c1C(=O)c1c(O)c3c(c(O)c1C2=O)C[C@@](O)(C(=O)CO)C[C@@H]3O[C@H]1C[C@H](N)[C@H](O)[C@H](C)O1 [DOXORUBICIN] | – | – | – | – | – | – | – | > 1 | > 1 | > 1 | – | – | 0.82 | 0.22 | 0.34 | – | – | – | – | – | – |
